The source made the active and inactive calls. No cut-off for these calls is given here.
Tests used:
[1] = biological target: T1, DNA topoisomerase 2-alpha (Homo sapiens, UniProt P11388); assay: Inhibition of DNA topoisomerase 2alpha-mediated pBR322 DNA cleavage at 50 uM by SDS-PAGE
Summary of the method: (§1)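 Topoisomerase IIα (150 ng) with 80 ng pBR322 and 0.5 mM ATP in pH 8.0 Tris/KCl/NaCl/MgCl2/glycerol buffer. Drug added last from DMSO. Incubated 10 min at 37°C, quenched with SDS/EDTA, then proteinase K 30 min at 55°C. Linear DNA resolved on a 1.2% agarose ethidium bromide gel against a HindIII-linearised pBR322 marker.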

[2] = biological target: T1, DNA topoisomerase 2-alpha; assay: Ratio of etoposide IC50 to IC50 for drug against human DNA topoisomerase 2alpha-mediated decatenation of kinetoplast plasmid DNA by fluorescent plate reader
[3] = biological target: T1, DNA topoisomerase 2-alpha; assay: Inhibition of DNA topoisomerase 2alpha-mediated pBR322 DNA cleavage at 100 uM by SDS-PAGE; summary of the method: as §1
[4] = biological target: T1, DNA topoisomerase 2-alpha; assay: Inhibition of DNA topoisomerase 2alpha in human K562 cells assessed as protein-DNA covalent complex formation at 80 uM by scintillation counting; assay type: cell-based
Summary of the method: (§2)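 K562 or K/VP.5 cells prelabelled 24 h with [3H]thymidine and [14C]leucine. Cells held at 1.5×10^6/ml in HEPES-buffered saline-glucose pH 7.4 and exposed to compound for 60 min at 37°C in the dark. Protein-DNA complexes precipitated with SDS/KCl after lysis and DNA shearing, and counted by scintillation. 3H normalised to 14C protein.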

[5] = biological target: T1, DNA topoisomerase 2-alpha; assay: Inhibition of DNA topoisomerase 2alpha in human K-VP.5 cells assessed as decrease in protein-DNA covalent complex formation at 80 uM by scintillation counting; assay type: cell-based; summary of the method: as §2
[6] = biological target: T1, DNA topoisomerase 2-alpha; assay: Inhibition of DNA topoisomerase 2alpha in human K562 cells assessed as protein-DNA covalent complex formation under UV irradiation by scintillation counting; assay type: cell-based
Summary of the method: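 Radiolabelled K562 cells (1.5×10^6/ml, pH 7.4 buffer) given compound (2.5–20 μM), then irradiated or not at 365 nm for 5 min from 16 mm. Incubated 60 min at 37°C in the dark. SDS/KCl-precipitated protein-DNA complexes measured by scintillation, with 3H normalised to 14C. Nine experiments on different days. Paired t-tests of UV versus no UV at each concentration.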

[7] = biological target: T1, DNA topoisomerase 2-alpha; assay: Inhibition of DNA topoisomerase 2alpha-mediated pBR322 DNA cleavage at 20 uM by SDS-PAGE
[8] = system: K562; assay: Cytotoxicity against human K562 cells after 72 hrs by MTS assay; assay type: functional, cell-based; details: K562, 72 h
Summary of the method: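 K562 cells in αMEM with 10% fetal calf serum, 37°C, 5% CO2. Exponentially growing cells seeded at 6000/well. Compound added from DMSO stock (final DMSO 0.5% v/v), continuous exposure for 72 h. MTS added for a further 3 h and absorbance read. Three replicates per concentration. IC50 from a four-parameter logistic fit.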

[9] = biological target: T1, DNA topoisomerase 2-alpha; details: K562, 25 uM
[10] = biological target: T1, DNA topoisomerase 2-alpha; details: K562, 50 uM
[11] = biological target: T1, DNA topoisomerase 2-alpha; details: 50 uM

T1 sequence (P11388 whole entry): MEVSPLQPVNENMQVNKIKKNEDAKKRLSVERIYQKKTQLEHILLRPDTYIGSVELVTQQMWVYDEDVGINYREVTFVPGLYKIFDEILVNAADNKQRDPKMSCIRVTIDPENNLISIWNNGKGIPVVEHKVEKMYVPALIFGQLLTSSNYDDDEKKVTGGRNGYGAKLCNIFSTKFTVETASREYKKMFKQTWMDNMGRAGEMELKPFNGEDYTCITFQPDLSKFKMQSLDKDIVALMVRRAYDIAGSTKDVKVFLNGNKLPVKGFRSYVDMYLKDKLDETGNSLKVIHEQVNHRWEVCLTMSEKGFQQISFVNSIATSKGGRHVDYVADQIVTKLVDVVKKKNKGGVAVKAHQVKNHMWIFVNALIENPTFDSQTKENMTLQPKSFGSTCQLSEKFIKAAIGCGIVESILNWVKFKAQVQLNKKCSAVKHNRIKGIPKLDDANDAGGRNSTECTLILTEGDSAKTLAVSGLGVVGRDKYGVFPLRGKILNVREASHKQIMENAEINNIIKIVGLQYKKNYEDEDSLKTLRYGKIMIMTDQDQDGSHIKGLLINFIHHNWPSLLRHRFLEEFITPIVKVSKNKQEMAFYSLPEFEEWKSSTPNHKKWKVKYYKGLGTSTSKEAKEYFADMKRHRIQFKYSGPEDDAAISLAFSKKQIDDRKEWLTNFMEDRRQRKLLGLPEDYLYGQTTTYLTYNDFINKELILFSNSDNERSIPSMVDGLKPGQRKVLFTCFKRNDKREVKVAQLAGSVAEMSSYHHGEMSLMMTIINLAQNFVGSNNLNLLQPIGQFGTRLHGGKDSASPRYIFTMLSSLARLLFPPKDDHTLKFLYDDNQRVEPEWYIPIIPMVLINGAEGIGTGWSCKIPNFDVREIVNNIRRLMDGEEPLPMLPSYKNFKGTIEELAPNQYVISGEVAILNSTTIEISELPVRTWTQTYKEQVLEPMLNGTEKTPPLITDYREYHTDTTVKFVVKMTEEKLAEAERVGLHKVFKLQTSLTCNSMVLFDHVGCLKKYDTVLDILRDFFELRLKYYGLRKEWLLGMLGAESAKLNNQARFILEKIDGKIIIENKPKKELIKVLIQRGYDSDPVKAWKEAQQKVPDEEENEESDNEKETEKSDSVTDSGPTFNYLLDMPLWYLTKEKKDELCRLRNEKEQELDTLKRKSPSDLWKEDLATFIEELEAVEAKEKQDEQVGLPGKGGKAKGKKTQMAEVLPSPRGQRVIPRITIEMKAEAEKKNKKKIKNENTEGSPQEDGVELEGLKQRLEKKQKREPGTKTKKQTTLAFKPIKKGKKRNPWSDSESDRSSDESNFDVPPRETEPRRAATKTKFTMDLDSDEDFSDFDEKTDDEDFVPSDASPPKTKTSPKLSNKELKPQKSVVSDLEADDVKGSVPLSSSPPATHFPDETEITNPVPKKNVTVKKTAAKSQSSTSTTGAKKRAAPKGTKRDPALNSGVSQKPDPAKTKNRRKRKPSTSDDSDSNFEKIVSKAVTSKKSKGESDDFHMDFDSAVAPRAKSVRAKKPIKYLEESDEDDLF

Structure (SMILES) | inhibition [1] | Ratio IC50 [2] | inhibition [3] | inhibition [4] | inhibition [5] | inhibition [6] | inhibition [7] | IC50 [8] [nM] | inhibition [9] | inhibition [10] | inhibition [11]
CC[C@@]1(O)C(=O)OCc2c1cc1n(c2=O)Cc2cc3ccccc3nc2-1 | 40% |  |  |  |  |  |  |  |  |  | 
COc1cc([C@@H]2c3cc4c(cc3[C@@H](NC(=O)c3ccc(C5(C(F)(F)F)N=N5)cc3)[C@H]3COC(=O)[C@H]23)OCO4)cc(OC)c1O [DIAZIRINE] | Active | 2 | Active | Active | Active | Dose-dependent effect | inactive |  |  |  | 
COc1cc([C@@H]2c3cc4c(cc3[C@@H](O[C@@H]3O[C@@H]5CO[C@@H](C)O[C@H]5[C@H](O)[C@H]3O)[C@H]3COC(=O)[C@H]23)OCO4)cc(OC)c1O [ETOPOSIDE] |  |  | Active |  |  |  | inactive | 420 | inactive | Active | Active

From ChEMBL document CHEMBL1157724 (Bioorg Med Chem, 2010)
